Experimental findings from ChEMBL document CHEMBL4819017 (Eur J Med Chem, 2021) are described below.

Series [1] in a line: Volume of distribution in BALB/c mouse at 5 mg/kg, iv measured for 8 hrs. It is filed as ADME, organism-based. The note with it: in vivo. A digest of the protocol:
(§1)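 Dosing in BALB-C mice intravenously or orally, with plasma sampled over 8 h. Parameters (AUC, T1/2, Cl, Vd, Cmax, Tmax) come from a noncompartmental model. Units: AUC h.ng/ml, Vd L/Kg, Cmax ng/ml, Tmax h.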

Series [2] can be described thus: Inhibition of PI3K/mTOR in human MCF7 cells assessed as reduction of S6 phosphorylation at Ser235/236 residue measured after 3 hrs by western blot assay. The note with it: MCF7, 3 h. The series is classed as cell-based. A digest of the protocol: (§2)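 MCF7 cells treated for 3 h across a dose range, washed and lysed with phosphatase and protease inhibitors. Lysates run on 10% SDS-PAGE and blotted, antibodies incubated overnight at 4 °C.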
In general terms: Immunoblotting shows a protein as a band on a membrane.

Series [3] has as its target PI3-kinase p110-alpha/p85-alpha (Homo sapiens, UniProt P42336, H1047R). In words: Inhibition of p110alpha H1047R mutant/p85alpha (unknown origin) using PIP2:3PS lipid kinase as substrate in presence of ATP measured by ADP-Glo lipid kinase assay. It is filed as protein-complex assay. An outline of the steps:
(§3)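 Lipid kinase assay with PIP2:3PS substrate held at 3.25 µM. Activity normalized to no-compound control for each enzyme and fitted to a variable-slope sigmoidal dose-response curve.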
(In general: In ADP-Glo the light output rises with the ADP produced.)

The species named for series [4] is Homo sapiens. The series is described as follows: Selectivity ratio of IC50 for recombinant human GST tagged mTOR (1360 to 2549 residues) expressed in baculovirus expression system to IC50 for human full length p110alpha (1 to 1068 residues) expressed in baculovirus-infected Sf21 cells. An outline of the steps: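 mTOR activity measured by LanthaScreen assay. PI3K-α activity measured by ADP Hunter Plus (ADP accumulation, fluorescence ex 544/em 580 nm), normalized to no-compound control and fitted to a sigmoid dose-response curve. IC50s are the average of two independent experiments. Ratio is mTOR IC50 over PI3K-α IC50.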

In series [5] the target is PI3-kinase p110-alpha/p85-alpha (Homo sapiens, UniProt P42336, E542K). The series is described as follows: Inhibition of p110alpha E542K mutant/p85alpha (unknown origin) using PIP2:3PS lipid kinase as substrate in presence of ATP measured by ADP-Glo lipid kinase assay. The series is classed as protein-complex assay. A digest of the protocol: as §3
Chain of PI3-kinase p110-alpha/p85-alpha (Homo sapiens, UniProt P42336, E542K) (P42336 whole entry E542K, looked up): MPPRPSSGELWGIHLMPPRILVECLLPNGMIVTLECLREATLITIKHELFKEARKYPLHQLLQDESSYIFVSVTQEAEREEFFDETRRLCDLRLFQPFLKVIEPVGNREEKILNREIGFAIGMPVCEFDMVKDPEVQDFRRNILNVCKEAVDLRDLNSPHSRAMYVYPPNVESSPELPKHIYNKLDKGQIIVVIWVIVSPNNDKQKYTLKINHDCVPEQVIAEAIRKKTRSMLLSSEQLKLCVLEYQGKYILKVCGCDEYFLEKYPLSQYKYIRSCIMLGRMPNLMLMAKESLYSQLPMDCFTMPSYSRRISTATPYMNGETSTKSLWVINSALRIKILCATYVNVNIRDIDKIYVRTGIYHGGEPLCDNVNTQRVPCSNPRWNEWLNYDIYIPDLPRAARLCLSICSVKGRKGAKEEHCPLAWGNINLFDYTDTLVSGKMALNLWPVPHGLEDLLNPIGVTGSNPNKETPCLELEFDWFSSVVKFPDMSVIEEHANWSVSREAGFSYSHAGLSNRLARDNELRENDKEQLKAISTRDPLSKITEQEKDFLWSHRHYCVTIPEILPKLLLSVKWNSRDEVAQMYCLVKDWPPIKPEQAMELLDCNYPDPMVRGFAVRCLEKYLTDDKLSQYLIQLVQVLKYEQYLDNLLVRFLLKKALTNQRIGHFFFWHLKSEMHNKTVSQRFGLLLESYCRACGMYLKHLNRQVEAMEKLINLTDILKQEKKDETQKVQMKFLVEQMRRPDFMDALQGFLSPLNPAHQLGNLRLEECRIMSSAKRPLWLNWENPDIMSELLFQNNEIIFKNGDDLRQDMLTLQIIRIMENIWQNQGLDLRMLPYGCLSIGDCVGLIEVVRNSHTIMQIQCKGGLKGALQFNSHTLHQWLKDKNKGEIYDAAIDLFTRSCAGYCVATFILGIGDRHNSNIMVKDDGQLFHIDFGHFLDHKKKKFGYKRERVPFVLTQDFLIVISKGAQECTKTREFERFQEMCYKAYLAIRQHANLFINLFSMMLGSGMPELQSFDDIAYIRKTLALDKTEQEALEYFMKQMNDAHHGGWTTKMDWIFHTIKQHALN
Series [6] can be described thus: Plasma concentration in BALB/c mouse at 10 mg/kg, po measured for 8 hrs. The series is classed as ADME, organism-based. A digest of the protocol:
as §1

Another series deals with Cytochrome P450 2D6 (Homo sapiens, UniProt P10635). The series is described as follows: Inhibition of CYP2D6 (unknown origin) using Luciferin-ME-EG as substrate at 10 uM preincubated with enzyme and substrate for 5 mins followed by addition of NADPH regeneration system and measured after 60 mins by luminescence method. The series is classed as ADME. An outline of the steps: (§4)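 P450-Glo luminescence assays with these substrates: Luciferin-ME (CYP1A2), Luciferin-PPXE (CYP3A4), Luciferin-H (CYP2C9), LuciferinH-EG (CYP2C19), Luciferin-ME-EG (CYP2D6). Compounds run in 1/3 serial dilutions from 10 µM in 0.5% DMSO with enzyme and substrate. After 5 min preincubation, NADPH regeneration reagent added; 60 min at 37 °C, then detection reagent for 30 min. Background subtracted.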
Chain of Cytochrome P450 2D6 (P10635 whole entry): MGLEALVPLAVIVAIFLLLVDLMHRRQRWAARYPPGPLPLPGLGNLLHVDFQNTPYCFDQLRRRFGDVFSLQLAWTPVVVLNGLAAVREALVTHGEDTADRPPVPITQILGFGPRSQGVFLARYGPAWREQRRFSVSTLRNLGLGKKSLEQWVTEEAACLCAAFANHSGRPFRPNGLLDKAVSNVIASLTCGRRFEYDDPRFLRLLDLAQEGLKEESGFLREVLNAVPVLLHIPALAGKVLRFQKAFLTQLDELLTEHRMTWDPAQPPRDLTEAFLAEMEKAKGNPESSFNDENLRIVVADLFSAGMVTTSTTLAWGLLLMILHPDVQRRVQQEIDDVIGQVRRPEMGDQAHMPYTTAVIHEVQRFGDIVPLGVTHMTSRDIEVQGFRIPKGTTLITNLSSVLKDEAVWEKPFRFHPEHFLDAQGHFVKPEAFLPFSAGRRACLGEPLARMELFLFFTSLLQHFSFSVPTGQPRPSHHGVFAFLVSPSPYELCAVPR

The species named for series [7] is Homo sapiens. The series is described as follows: Selectivity ratio of Ki for human p110delta/p85alpha to Ki for human p110alpha/p85alpha using PIP2 as substrate in presence of ATP. An outline of the steps:
(§5)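 Ki from a PI3-kinase HTRF assay run per manufacturer. Enzyme levels: p110α/p85α and p110δ/p85α 100 pM, p110β/p85α 500 pM, p110γ 4 nM. ATP at 50× KM: 200 μM (α, δ), 250 μM (β), 100 μM (γ). PIP2 10 μM. Activity normalized to no-compound control. Ratio is the isoform Ki over the α Ki.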

Series [8] is described as follows: Inhibition of p110alpha E545K mutant/p85alpha (unknown origin) using PIP2:3PS lipid kinase as substrate in presence of ATP measured by ADP-Glo lipid kinase assay. On the set-up: species or system Homo sapiens. A digest of the protocol: as §3
Series [9] can be described thus: Metabolic stability in rat liver microsomes assessed as parent compound remaining in presence of NADPH regenerating system at 0.5 uM measured after 15 mins by LC-MS/MS analysis. It is filed as ADME, Microsome. The note with it: read-out: Stabilty. A digest of the protocol:
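Human, mouse or rat liver microsomes at 0.5 mg/ml protein with compound at 0.5 µM and NADPH-regenerating system, 37 °C with shaking. Control wells contain 0.1 M potassium phosphate instead of the regenerating system. Reaction stopped with acetonitrile/0.1% formic acid, centrifuged, supernatant analyzed by LC-MS/MS. Result is percent parent compound remaining.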
On the technique in general: Microsomes from liver hold many membrane-bound enzymes, among them those of drug oxidation.

A short description of series [10]: Inhibition of PI3K/mTOR in human MCF7 cells assessed as reduction of P70S6K phosphorylation at Thr389 residue measured after 3 hrs by western blot assay. It is filed as cell-based. The note with it: MCF7, 3 h. An outline of the steps: as §2
Series [11] in a line: Tmax in BALB/c mouse at 10 mg/kg, po measured for 8 hrs. The series is classed as ADME, organism-based. As to conditions: in vivo. An outline of the steps:
as §1

The target in series [12] is Phosphatidylinositol 4,5-bisphosphate 3-kinase catalytic subunit alpha isoform (Homo sapiens, UniProt P42336). The series is described as follows: Inhibition of human full length p110alpha (1 to 1068 residues) expressed in baculovirus-infected Sf21 cells by ADP-Hunter Plus assay.
Chain of Phosphatidylinositol 4,5-bisphosphate 3-kinase catalytic subunit alpha isoform (P42336 whole entry, the tested form may be a part, canonical isoform): as the sequence (P42336 whole entry E542K, looked up) above, with K542E counted along it
The species entered for series [13] is Homo sapiens. The series is described as follows: Selectivity ratio of Ki for human p110beta/p85alpha to Ki for human p110alpha/p85alpha using PIP2 as substrate in presence of ATP. A digest of the protocol: as §5
The nature of series [14]: Inhibition of PI3K/mTOR in human MCF7 cells assessed as reduction of AKT phosphorylation at Thr308 residue measured after 3 hrs by western blot assay. It is filed as cell-based. As to conditions: MCF7, 3 h. A digest of the protocol: as §2
For another series, the system named is MCF7. The series is described as follows: Growth inhibition of human MCF7 cells harboring mutated p110alpha measured after 72 hrs by Cell titre Glo-luminiscence cell viability assay. The series is classed as functional. A digest of the protocol:
(§6)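 Cells harvested just before confluency and seeded at 4,000 cells/well, then left 24 h before dosing. Serial dilutions from 10 mM DMSO stocks, final DMSO ≤0.5%, each concentration in duplicate.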

A further series has as its system HT-29. The series is described as follows: Growth inhibition of human HT-29 cells harboring mutated p110alpha measured after 72 hrs by Cell titre Glo-luminiscence cell viability assay. The series is classed as functional. A digest of the protocol: as §6
Series [15] can be described thus: Half life in BALB/c mouse at 5 mg/kg, iv measured for 8 hrs. It is filed as ADME, organism-based. As to conditions: in vivo. A digest of the protocol:
(§7)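 BALB/c mice dosed I.V. or P.O. at the stated dose; plasma levels followed for 8 h. Parameters from noncompartmental analysis: AUC (h.ng/ml), T1/2 (h), Cl (L/h/Kg), Vd (L/Kg), Cmax (ng/ml), Tmax (h).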

Series [16] addresses PI3-kinase p110-delta/p85-alpha (Homo sapiens, UniProt O00329). In words: Inhibition of human p110delta/p85alpha using PIP2 as substrate in presence of ATP measured by HTRF assay. The series is classed as protein-complex assay.
For a further series, the target named is PI3K p110 beta/p85 alpha (Homo sapiens, UniProt P42338). In words: Inhibition of human p110beta/p85alpha using PIP2 as substrate in presence of ATP measured by HTRF assay. The series is classed as protein-complex assay.
Chain of PI3K p110 beta/p85 alpha (P27986 whole entry): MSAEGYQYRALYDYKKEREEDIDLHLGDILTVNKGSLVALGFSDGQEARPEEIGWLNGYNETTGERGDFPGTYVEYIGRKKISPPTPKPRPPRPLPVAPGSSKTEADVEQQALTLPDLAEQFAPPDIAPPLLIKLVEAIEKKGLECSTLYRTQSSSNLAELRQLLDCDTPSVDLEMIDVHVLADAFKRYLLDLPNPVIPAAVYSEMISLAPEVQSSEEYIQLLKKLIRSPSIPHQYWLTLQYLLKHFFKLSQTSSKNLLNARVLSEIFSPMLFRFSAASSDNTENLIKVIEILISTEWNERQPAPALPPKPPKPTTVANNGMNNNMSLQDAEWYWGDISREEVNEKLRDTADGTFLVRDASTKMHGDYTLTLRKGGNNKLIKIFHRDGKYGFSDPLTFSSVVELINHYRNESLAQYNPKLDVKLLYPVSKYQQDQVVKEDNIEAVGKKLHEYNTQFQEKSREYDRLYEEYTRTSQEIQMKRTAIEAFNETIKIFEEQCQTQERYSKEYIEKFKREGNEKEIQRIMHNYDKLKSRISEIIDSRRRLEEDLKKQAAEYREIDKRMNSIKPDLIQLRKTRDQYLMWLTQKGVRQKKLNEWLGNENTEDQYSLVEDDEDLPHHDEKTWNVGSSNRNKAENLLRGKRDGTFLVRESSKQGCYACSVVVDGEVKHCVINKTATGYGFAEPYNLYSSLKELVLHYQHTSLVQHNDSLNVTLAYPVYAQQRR
Chain of PI3K p110 beta/p85 alpha (P42338 whole entry): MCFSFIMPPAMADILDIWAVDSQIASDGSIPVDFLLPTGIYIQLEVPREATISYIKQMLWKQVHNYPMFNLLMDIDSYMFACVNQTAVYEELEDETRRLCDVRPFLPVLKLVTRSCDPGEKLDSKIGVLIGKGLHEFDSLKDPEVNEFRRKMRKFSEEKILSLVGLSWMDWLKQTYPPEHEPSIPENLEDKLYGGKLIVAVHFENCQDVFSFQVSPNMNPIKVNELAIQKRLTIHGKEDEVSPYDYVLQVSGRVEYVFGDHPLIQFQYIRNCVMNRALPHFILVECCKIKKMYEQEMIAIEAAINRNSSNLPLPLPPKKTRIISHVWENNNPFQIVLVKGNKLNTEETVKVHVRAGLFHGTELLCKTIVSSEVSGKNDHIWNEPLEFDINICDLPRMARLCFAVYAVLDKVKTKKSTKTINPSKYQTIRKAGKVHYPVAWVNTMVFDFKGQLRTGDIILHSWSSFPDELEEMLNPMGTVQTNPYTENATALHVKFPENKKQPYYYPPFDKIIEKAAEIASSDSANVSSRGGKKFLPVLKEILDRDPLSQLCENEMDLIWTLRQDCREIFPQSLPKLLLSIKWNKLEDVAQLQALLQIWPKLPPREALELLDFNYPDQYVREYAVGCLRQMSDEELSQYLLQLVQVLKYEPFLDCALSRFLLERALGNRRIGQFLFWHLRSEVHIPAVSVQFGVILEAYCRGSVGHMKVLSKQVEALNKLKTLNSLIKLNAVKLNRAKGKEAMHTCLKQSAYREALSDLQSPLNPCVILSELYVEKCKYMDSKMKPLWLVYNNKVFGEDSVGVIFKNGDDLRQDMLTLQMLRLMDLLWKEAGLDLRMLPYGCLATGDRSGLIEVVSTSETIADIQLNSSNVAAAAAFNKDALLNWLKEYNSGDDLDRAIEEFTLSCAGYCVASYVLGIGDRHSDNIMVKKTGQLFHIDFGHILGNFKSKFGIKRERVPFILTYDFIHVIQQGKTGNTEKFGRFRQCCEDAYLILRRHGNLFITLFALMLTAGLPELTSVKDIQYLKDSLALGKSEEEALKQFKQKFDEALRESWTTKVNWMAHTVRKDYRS
Series [17] can be described thus: Clearance in BALB/c mouse at 5 mg/kg, iv measured for 8 hrs. It is filed as ADME, organism-based. The note with it: in vivo. A digest of the protocol:
as §7

The nature of series [18]: Cmax in BALB/c mouse at 10 mg/kg, po measured for 8 hrs. The series is classed as ADME, organism-based. The arrangement: route oral, dose 10 mg/kg, time 8 hrs. The note with it: in vivo. An outline of the steps: as §7
The target in another series is Cytochrome P450 3A4 (Homo sapiens, UniProt P08684). The series is described as follows: Inhibition of CYP3A4 (unknown origin) using Luciferin-PPXE as substrate at 10 uM preincubated with enzyme and substrate for 5 mins followed by addition of NADPH regeneration system and measured after 60 mins by luminescence method. The series is classed as ADME. An outline of the steps:
as §4

Chain of PI3-kinase p110-delta/p85-alpha (P27986 whole entry): as the sequence (P27986 whole entry) above
Chain of PI3-kinase p110-delta/p85-alpha (O00329 whole entry): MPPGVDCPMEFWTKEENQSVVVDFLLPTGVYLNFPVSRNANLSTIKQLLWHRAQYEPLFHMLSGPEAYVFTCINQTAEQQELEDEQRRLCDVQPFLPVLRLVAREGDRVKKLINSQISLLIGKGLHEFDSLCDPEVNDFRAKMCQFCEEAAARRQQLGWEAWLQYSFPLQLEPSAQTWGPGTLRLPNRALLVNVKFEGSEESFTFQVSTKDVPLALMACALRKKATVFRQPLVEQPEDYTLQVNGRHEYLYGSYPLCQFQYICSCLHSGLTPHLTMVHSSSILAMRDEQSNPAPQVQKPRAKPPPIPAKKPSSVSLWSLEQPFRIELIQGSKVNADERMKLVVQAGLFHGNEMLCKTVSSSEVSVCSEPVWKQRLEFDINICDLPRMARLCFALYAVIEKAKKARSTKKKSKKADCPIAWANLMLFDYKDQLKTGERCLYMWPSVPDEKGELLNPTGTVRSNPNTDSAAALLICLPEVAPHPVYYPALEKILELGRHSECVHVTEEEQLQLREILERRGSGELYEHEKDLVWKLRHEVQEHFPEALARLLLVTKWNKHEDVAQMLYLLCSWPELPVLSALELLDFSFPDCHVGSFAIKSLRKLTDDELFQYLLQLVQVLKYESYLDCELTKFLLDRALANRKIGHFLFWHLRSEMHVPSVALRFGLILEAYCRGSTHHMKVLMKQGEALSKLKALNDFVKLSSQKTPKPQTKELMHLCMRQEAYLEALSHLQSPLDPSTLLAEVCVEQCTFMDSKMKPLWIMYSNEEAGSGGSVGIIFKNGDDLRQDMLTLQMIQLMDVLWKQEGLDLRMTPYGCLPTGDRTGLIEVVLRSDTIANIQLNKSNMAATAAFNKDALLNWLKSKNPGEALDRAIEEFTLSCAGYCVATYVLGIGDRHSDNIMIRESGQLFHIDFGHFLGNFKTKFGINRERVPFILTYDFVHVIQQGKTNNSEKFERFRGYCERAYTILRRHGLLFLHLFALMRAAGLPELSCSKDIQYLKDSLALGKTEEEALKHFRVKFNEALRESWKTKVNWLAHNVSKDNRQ
Chain of Cytochrome P450 3A4 (P08684 whole entry): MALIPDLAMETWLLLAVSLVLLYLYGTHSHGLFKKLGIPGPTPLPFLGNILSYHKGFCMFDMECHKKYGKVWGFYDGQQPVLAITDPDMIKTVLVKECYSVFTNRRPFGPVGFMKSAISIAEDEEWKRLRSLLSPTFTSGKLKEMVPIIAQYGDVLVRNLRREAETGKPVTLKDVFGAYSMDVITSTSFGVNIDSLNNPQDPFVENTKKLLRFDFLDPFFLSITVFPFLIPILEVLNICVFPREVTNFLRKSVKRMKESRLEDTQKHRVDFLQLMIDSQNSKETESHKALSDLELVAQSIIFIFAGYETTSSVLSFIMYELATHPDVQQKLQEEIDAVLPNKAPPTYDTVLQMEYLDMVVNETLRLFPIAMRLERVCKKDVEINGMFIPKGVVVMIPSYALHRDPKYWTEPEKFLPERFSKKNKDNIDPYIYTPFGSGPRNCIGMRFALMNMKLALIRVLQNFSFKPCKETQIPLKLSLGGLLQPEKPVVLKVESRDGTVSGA
Chain of PI3-kinase p110-alpha/p85-alpha (Homo sapiens, UniProt P42336, H1047R) (P42336 whole entry H1047R, looked up): as the sequence (P42336 whole entry E542K, looked up) above, with K542E, H1047R counted along it

Take `COc1ncc2cc1NS(=O)(=O)c1cccc(c1)C(=O)NCc1cncc(c1)-c1cnc3ccc-2cn13`: in [1], the distribution volume (Vd) (commonly a proportionality between amount in the body and measured concentration, not a real space) is 5.98 L/kg. In addition, the EC50 (usually the concentration at which the effect is half-maximal) in series [2] came to 0.84 nM; in series [10] it was 0.92 nM; in [14], 0.14 nM. Also, the Ki (as a rule, a dissociation constant, usually derived from enzyme kinetics or from competition with a known ligand) in series [3] was found to be 0.1 nM; in series [5], 0.27 nM; in series [8] it was 0.14 nM; in series [16], 0.06 nM; at PI3K p110 beta/p85 alpha, 0.94 nM. In the series listed under Homo sapiens [4], the Ratio IC50 is 4.1. In [6], this compound gave a concentration at 8 h of 202 ng/mL. The IC50 – broadly, the concentration that inhibits the measured activity by half – against Cytochrome P450 2D6 is above 30000 nM; in series [12], 0.8 nM; on Cytochrome P450 3A4, above 30000 nM. For the same compound, the values for the Selectivity ratio in the series filed under Homo sapiens [7] and in the series filed under Homo sapiens [13] were 0.4 and 6, respectively. Further, the remaining at 0.25 h, 0.5 µM in [9] was determined as 100%. Moreover, the time of peak concentration (Tmax) (commonly the time at which the peak concentration occurs) in series [11] amounted to 0.5 h. The GI50 (as a rule, the concentration that inhibits growth by half) in the series on MCF7 is 7 nM; with HT-29 it was 8.2 nM. For the same compound, the half-life (commonly the time in which the quantity being followed falls by half) in series [15] is 2.59 h. In series [17], the clearance (usually the rate of elimination divided by the concentration) is 31.5 mL/min/kg. In addition, the concentration in series [18] peaked (Cmax) at 1570 ng/mL.
